Assay results from ChEMBL document CHEMBL1781927, “Highly selective c-Jun N-terminal kinase (JNK) 3 inhibitors with in vitro CNS-like pharmacokinetic properties II. Central core replacement” (Bioorg Med Chem Lett, 2011).
Converted amounts (≈) assume the structure as drawn.

Columns and labels:
[1] = molecular target: Mitogen-activated protein kinase 9 (Homo sapiens, UniProt P45984); assay: Inhibition of JNK2 by TR-FRET assay
Summary of the method: (§1)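 IC50s were determined at a single fixed ATP concentration, and each value is the mean of at least three independent experiments.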

[2] = molecular target: Mitogen-activated protein kinase 10 (Homo sapiens, UniProt P53779); assay: Inhibition of JNK3 by TR-FRET assay; summary of the method: as §1
[3] = molecular target: Mitogen-activated protein kinase 8 (Homo sapiens, UniProt P45983); assay: Inhibition of JNK1 by TR-FRET assay; summary of the method: as §1
[4] = Oxidative metabolic stability in mouse liver microsomes assessed as compound remaining after 30 mins; format: ADME, Microsome; conditions: read-out: Stability
Summary of the method: (§2)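 Liver microsomes, mouse or human, were incubated with the compound for 30 min under oxidative conditions. The read-out is the percent of parent compound remaining.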

[5] = Apparent permeability from apical to basolateral side in MDCK2 cells at 5 uM after 120 mins; format: ADME, cell-based, Canis lupus familiaris, MDCK-II; conditions: dog, MDCK
[6] = Oxidative metabolic stability in human liver microsomes assessed as compound remaining after 30 mins; format: ADME, Microsome; conditions: read-out: Stability; summary of the method: as §2
[7] = Metabolic stability in mouse liver microsomes assessed as compound remaining after 60 mins in presence of UDPGA; format: ADME, Microsome; conditions: read-out: Stability
[8] = Solubility of the compound; format: physicochemical
[9] = Metabolic stability in human liver microsomes assessed as compound remaining after 60 mins in presence of UDPGA; format: ADME, Microsome; conditions: read-out: Stability
[10] = Selectivity ratio of IC50 for JNK1 to IC50 for JNK3
[11] = Efflux ratio, permeability from apical to basolateral side to basolateral to apical side in MDR1 expressing MDCK2 cells at 5 uM after 120 mins; format: ADME, cell-based, Canis lupus familiaris; conditions: dog, mdck-ii, 2 h

Chain of Mitogen-activated protein kinase 10 (P53779 whole entry): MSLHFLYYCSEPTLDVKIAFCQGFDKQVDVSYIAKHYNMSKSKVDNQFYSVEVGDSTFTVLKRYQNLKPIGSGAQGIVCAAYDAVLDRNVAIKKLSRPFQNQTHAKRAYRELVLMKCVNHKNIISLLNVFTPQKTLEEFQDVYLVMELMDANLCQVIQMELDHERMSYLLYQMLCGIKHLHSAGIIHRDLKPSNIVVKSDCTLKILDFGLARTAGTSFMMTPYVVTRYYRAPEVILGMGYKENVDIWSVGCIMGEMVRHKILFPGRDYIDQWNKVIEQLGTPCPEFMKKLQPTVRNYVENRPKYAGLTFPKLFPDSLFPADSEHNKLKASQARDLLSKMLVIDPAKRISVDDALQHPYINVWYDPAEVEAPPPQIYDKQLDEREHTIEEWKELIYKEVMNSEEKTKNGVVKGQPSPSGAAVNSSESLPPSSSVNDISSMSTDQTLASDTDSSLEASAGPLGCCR
Chain of Mitogen-activated protein kinase 8 (P45983 whole entry): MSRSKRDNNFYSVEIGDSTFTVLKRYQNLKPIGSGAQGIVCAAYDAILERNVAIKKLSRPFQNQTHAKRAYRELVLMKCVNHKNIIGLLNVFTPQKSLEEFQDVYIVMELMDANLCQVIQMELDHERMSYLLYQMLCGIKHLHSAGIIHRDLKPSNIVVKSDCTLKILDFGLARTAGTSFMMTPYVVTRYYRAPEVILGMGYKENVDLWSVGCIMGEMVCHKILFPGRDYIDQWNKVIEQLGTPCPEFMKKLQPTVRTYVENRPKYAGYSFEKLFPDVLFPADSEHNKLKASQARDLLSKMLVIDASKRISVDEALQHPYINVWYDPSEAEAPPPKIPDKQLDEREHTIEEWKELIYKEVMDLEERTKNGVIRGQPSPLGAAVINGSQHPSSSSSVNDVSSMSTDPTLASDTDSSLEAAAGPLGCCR
Chain of Mitogen-activated protein kinase 9 (P45984 whole entry): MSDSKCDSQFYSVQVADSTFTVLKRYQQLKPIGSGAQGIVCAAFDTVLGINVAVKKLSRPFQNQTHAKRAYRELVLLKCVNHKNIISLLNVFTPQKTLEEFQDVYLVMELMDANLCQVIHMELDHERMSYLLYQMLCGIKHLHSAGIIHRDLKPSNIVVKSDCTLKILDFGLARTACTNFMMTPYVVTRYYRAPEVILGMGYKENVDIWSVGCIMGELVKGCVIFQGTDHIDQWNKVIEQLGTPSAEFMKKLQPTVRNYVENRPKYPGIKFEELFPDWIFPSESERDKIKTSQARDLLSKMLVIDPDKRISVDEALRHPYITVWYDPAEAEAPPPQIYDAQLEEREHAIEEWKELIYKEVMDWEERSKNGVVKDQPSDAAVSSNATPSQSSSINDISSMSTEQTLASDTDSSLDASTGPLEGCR

| IC50 [1] [µM] | IC50 [2] [µM] | IC50 [3] [µM] | remaining at 0.5 h [4] [%] | Papp A→B at 2 h, 5 µM [5] [×10⁻⁶ cm/s] | remaining at 0.5 h [6] [%] | remaining at 1 h [7] [%] | solubility [8] [µM] | remaining at 1 h [9] [%] | Ratio IC50 [10] | Ratio [11] | Structure (SMILES) |
| --- | --- | --- | --- | --- | --- | --- | --- | --- | --- | --- | --- |
| > 50 | 49.1 | > 50 |  |  |  |  | 15 (≈ 4.1 µg/mL) |  |  |  | c1ccc2cc(-n3nnnc3-c3ccncc3)ccc2c1 |
| 6.39 | 1.91 | > 50 | 0 |  | 18 |  |  |  |  |  | c1ccc2cc(-n3ccnc3-c3ccncc3)ccc2c1 |
|  |  |  |  |  |  |  |  |  | 20 |  | c1ccc2cc(-c3nn[nH]c3-c3ccncc3)ccc2c1 |
| > 50 | 30.4 | > 50 |  |  |  |  | 78 (≈ 23.9 µg/mL) |  |  |  | Clc1nnc(-c2ccncc2)n1-c1ccc2ccccc2c1 |
| 34 | 14.9 | > 50 |  |  |  |  | 65 (≈ 19.7 µg/mL) |  |  |  | N/N=c1\[nH]nc(-c2ccncc2)n1-c1ccc2ccccc2c1 |
| > 50 | > 50 | > 50 |  |  |  |  | 35 (≈ 13.4 µg/mL) |  |  |  | S=c1[nH]nc(-c2ccnc(Br)c2)n1-c1ccc2ccccc2c1 |
| 0.864 | 0.245 | 7.15 | 1 | 16.9 | 52 | 100 |  | 73 |  | 1.14 | c1ccc2cc(-c3n[nH]cc3-c3ccncc3)ccc2c1 |

Continued, compound first:

| Structure (SMILES) | IC50 [1] [µM] | IC50 [2] [µM] | IC50 [3] [µM] | remaining at 0.5 h [4] [%] | Papp A→B at 2 h, 5 µM [5] [×10⁻⁶ cm/s] | remaining at 0.5 h [6] [%] | remaining at 1 h [7] [%] | solubility [8] [µM] | remaining at 1 h [9] [%] | Ratio IC50 [10] | Ratio [11] |
| --- | --- | --- | --- | --- | --- | --- | --- | --- | --- | --- | --- |
| c1ccc2cc(-c3[nH]nnc3-c3ccncc3)ccc2c1 | 1.22 | 0.364 | 6.85 | 2 | 15.2 | 44 |  |  |  |  |  |
| c1ccc2cc(-n3cnnc3-c3ccncc3)ccc2c1 | 19 | 4.48 | > 50 | 76 | 30.6 | 100 | 87 | 35 (≈ 9.53 µg/mL) | 100 |  |  |
| c1ccc2cc(-n3nncc3-c3ccncc3)ccc2c1 | 9.14 | 2.67 | > 50 |  |  |  |  |  |  |  |  |
| Cc1nnc(-c2ccncc2)n1-c1ccc2ccccc2c1 | 46.2 | 18.3 | > 50 |  |  |  |  | 100 (≈ 28.6 µg/mL) |  |  |  |
| Fc1cnccc1-c1n[nH]c(=S)n1-c1ccc2ccccc2c1 | 34.6 | 27.4 | > 50 |  |  |  |  | 35 (≈ 11.3 µg/mL) |  |  |  |
| S=c1[nH]nc(-c2ccncc2)n1-c1cnc2ccccc2c1 | > 50 | > 50 | > 50 |  |  |  |  | 100 (≈ 30.5 µg/mL) |  |  |  |
| Cc1cc(-c2n[nH]c(=S)n2-c2ccc3ccccc3c2)ccn1 | 15.3 | 14.8 | > 50 |  |  |  |  | 100 (≈ 31.8 µg/mL) |  |  |  |
